FN deposit inh = fibronectin deposition inhibition | 350,000 tested, 0.086% active | inhibition, % at 12.6 µM | AH1F fibroblasts, Alexa488-fibronectin deposition fluorescence, overnight;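 active = mean inhibition across replicates of 30% or more, regardless of how many single replicates reach that level; inconclusive = mean under 30% yet at least half of replicates reach 30%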
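Assay system: AH1F fibroblasts assembling fluorescent fibronectin matrix; Amount: 10000 AH1F cells per well; Buffer or medium: DMEM, 2% serum; Probe or stimulus: Alexa488-fibronectin, 24 nM final in well; Doses: single compound dose, delivered by pin transfer; Incubation: 1 h adhesion, overnight exposure; Measured by: fluorescence 485/525 nm; Read-out: fibronectin deposition inhibition.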
FGF22 binding-1 = FGF22 (human) thermal shift binding; recombinant FGF22 thermal shift, SYPRO orange fluorescence; percent of sucrose octasulfate shift, DMSO zero; activity (Tm shift, normalised), % at 9.99 µM; 340,000 tested, 1.5% active; AID 651658;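 active = mean Tm shift, scaled 0 neutral to 100 positive control, at about 1.3% or above, every replicate too, limit read from the data; inconclusive = no clear call, values can overlap the other calls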
Target sequence (Q9HCT0 whole entry, looked up): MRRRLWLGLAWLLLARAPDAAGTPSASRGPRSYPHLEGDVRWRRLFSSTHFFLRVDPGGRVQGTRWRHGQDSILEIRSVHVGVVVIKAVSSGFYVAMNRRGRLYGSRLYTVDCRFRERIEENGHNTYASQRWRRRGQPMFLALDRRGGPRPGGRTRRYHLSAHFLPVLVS
ARNT-TACC3 inh = ARNT/TACC3 interaction disruption. Q9Y6A5. AlphaScreen His-ARNT PAS-B/GST-TACC3 binding, luminescence; TACC3 fragment carries E629A point mutation. inhibition, % at 9.99 µM. 390,000 tested, 0.66% active. AID 623870;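 active = mean inhibition of replicates at least 50% and at least half of replicates each reaching 50%; inconclusive = half or more replicates reach 50% but mean below 50%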
SIRT5 inh = inhibitors of human sirtuin-5 desuccinylase | Purified SirT5, succinyl-peptide AMC, trypsin-coupled fluorescence | inhibition, % at 15 µM | AID 652115 | 330,000 tested, 1.1% active | Q9NXA8; in the data active = inhibition above about 15%; inconclusive = no clear call, values can overlap the other calls
Target sequence (Q9NXA8 whole entry, looked up): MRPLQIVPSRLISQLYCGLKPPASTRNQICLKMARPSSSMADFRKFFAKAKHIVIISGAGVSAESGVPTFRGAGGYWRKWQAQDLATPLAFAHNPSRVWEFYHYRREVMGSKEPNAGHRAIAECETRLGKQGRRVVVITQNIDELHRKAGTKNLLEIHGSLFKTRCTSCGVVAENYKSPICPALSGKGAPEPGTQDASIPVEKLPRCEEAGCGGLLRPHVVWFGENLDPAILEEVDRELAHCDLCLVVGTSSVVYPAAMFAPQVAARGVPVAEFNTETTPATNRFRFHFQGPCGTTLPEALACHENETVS
XiGFP reactiv = X-chromosome reactivation activator; AID 743238; activation, % at 7.58 µM; XiGFP mouse fibroblasts, % GFP-positive cells imaging, 3 d; cells co-treated with 5-aza-dC sensitizer; scaled so ellipticine positive control = 100%; 360,000 tested, 0.055% active;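 active = mean normalized replicate activation at least 10% and every replicate at or above 10%; inconclusive = only one of the two criteria met; inactive = mean below 10% and not all replicates reach 10%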
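System: 68-5-11 XiGFP fibroblast line; Timing: 3 days compound exposure; Compound dosing: one concentration, pinned; Benchmarks: positive control ellipticine, 6 µM final; Buffer or medium: DMEM containing 5-aza-dC.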
DENV2 CPE rescue = DENV2-induced cell death inhibition; DENV2-infected cells, cytopathic effect rescue, plate reader; CPE inhibition, % at 9.99 µM; 350,000 tested, 1.7% active; in the data active = CPE inhibition above about 20%, passing the limit was not always enough; inconclusive = no clear call, values can overlap the other calls; tested in BHK-21 cells
FGF22 binding-2 = binds human FGF22 shifting its melting temperature; shares compounds with FGF22 binding-1; 1,000 tested, 2% active; AID 720646; thermal shift activity, °C (ΔTm) at 38 µM; recombinant FGF22 thermal shift, SYPRO orange fluorescence;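 active = fitted rise in melting shift crosses a set limit at or below the top valid dose tested; inconclusive = flat fit at mid-level activity, or a poor quality fit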
FGF22 TSA = FGF22 (human) binding by thermal shift. Thermal shift assay, SYPRO orange, melting temperature shift. 50 tested, under 10 active. shares compounds with FGF22 binding-1. Tm shift (activity), % at 38 µM;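 active = compounds whose fitted dose curve of melting temperature shift rises past a set threshold within the tested doses; inconclusive = flat curve at moderate activity, or poor curve fit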
SYPRO no-protein = shows thermal shift signal without protein, FGF22 counter-screen | AC50, µM (top dose mostly 38 µM) | shares compounds with FGF22 binding-1 | 1,000 tested, 2% active | compound-only SYPRO orange thermal shift counter-screen, no protein;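 active = rising signal whose fitted curve reaches the 0.54 level within the top valid dose, showing a melting point, actives reach about 13 µM in these data; inactive = the rest, including activity in the opposite direction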; note: value is where the raw curve crosses a fixed level and not half-maximal
Of the large screens only hits and unclear results are named; the others gave an inactive call (follow-up assays come after a bar, where shown). The list is not random: actives were taken first. Their share in the collection is about 3.8%.

O=C(Nc1ccc(S(=O)(=O)N2CCOCC2)cc1)c1ccc(F)cc1	FGF22 binding-1 1.4 | FGF22 TSA inactive | SYPRO no-protein inactive
COc1ccccc1NC(=O)c1ccc(NC(=O)COC(=O)C(C)C)cc1	none (no result: FGF22 binding-1, SIRT5 inh, DENV2 CPE rescue)
COc1ccc([C@H]2N[C@]3(CCCN(Cc4ccccc4)C3=O)[C@H]3C(=O)N(C)C(=O)[C@@H]23)cc1	none (no result: ARNT-TACC3 inh)
C[C@H](CO)N1C[C@H](C)[C@@H](CN(C)S(=O)(=O)c2ccccc2)Oc2c(NC(=O)C3CC3)cccc2C1=O	FGF22 binding-1 2.6 | FGF22 binding-2 inactive | SYPRO no-protein inactive
C[C@H]1CN([C@@H](C)CO)C(=O)c2cccc(NC(=O)c3ccc(-c4nccs4)cc3)c2O[C@H]1CN(C)C	none
COc1ccc(S(=O)(=O)N(C)C[C@@H]2Oc3c(NC(=O)c4cc(C)nn4C)cccc3C(=O)N([C@H](C)CO)C[C@H]2C)cc1	FGF22 binding-1 1.3 (no result: FN deposit inh, ARNT-TACC3 inh) | FGF22 binding-2 inactive | SYPRO no-protein inactive
CCOC(=O)C1(Cc2ccccc2C)CCCN(C(=O)c2ccnn2C)C1 (configuration not stated)	none (no result: FGF22 binding-1)
Cc1cc(-c2nn(-c3ccccc3F)cc2CN2CCCC(O)C2)c(C)s1 (configuration not stated)	none
O=C(NN=Cc1ccc(O)cc1O)c1ccccc1NS(=O)(=O)c1cccs1	FGF22 binding-1 1.9, ARNT-TACC3 inh 47 | FGF22 binding-2 inactive | SYPRO no-protein inactive
COc1ccc(-c2cn(CC[C@H]3CC[C@H](NC(=O)Nc4ccc(F)cc4)[C@@H](CO)O3)nn2)cc1	FGF22 binding-1 1.5 (no result: ARNT-TACC3 inh) | FGF22 binding-2 inactive | SYPRO no-protein inactive
CC(C)n1c(=O)c2ccccc2n1Cc1cn(-c2ccc(Cl)cc2)nn1	FGF22 binding-1 2.6 (no result: ARNT-TACC3 inh) | FGF22 binding-2 inactive | SYPRO no-protein inactive
Cc1ccc2nc(-c3ccc(NC(=O)COCC(=O)O)cc3)sc2c1	FGF22 binding-1 23 | FGF22 binding-2 inactive | SYPRO no-protein inactive
O=C(COc1ccc(S(=O)(=O)Nc2ccccc2)cc1)NCc1ccncc1	FGF22 binding-1 14 (no result: DENV2 CPE rescue) | FGF22 binding-2 inactive | SYPRO no-protein inactive
COc1cccc(NC(=O)CN2CCN(S(=O)(=O)c3ccc(F)cc3)CC2)c1	FGF22 binding-1 28 (no result: FN deposit inh, XiGFP reactiv) | FGF22 binding-2 inactive | SYPRO no-protein inactive
C[C@H]1CN([C@@H](C)CO)C(=O)CCCn2cc(nn2)CO[C@@H]1CN(C)Cc1cccc(C(=O)O)c1	FGF22 binding-1 1.3, DENV2 CPE rescue 24 | FGF22 binding-2 inactive | SYPRO no-protein inactive
COc1ccc(S(=O)(=O)N[C@@H]2CC[C@H](CC(=O)N3CCc4ccccc4C3)O[C@@H]2CO)cc1	none (no result: FN deposit inh)
O=S(=O)(Nc1cccc(-n2cnnn2)c1)c1ccc(Cl)cc1	FGF22 binding-1 1.7 | FGF22 binding-2 inactive | SYPRO no-protein inactive
Clc1ccc(Nc2ccc(NCc3ccccc3)nn2)cc1	FGF22 binding-1 2.3 | FGF22 binding-2 inactive | FGF22 TSA inactive | SYPRO no-protein inactive
CC1CN(C(=O)/C(C#N)=C2\N=C(NC(=O)c3ccc(F)cc3)c3ccccc32)CC(C)O1 (configuration not stated)	none (no result: ARNT-TACC3 inh)
O=C(Nc1nccs1)C1CC(=O)N(c2ccc(F)cc2)C1 (configuration not stated)	FGF22 binding-1 1.4 | FGF22 binding-2 inactive | FGF22 TSA inactive | SYPRO no-protein inactive
CCC(=O)/C=C1/Sc2ccc(OC)cc2N1CC	none (no result: FN deposit inh, XiGFP reactiv)
CC(=O)Nc1ccc2nc(NC(=O)COc3ccccc3)sc2c1	none
O=C(C[C@@H]1CC[C@H]2[C@@H](COC[C@@H](O)CN2C(=O)c2ccccc2F)O1)N1CCCCC1	none
COC(=O)c1ccc(NC(=O)CSc2nc3[nH]ncc3c(=O)[nH]2)cc1	none
CCOC(=O)c1ccc(S(=O)(=O)Nc2cc(C(=O)O)ccc2Cl)cc1	FGF22 binding-1 2.2 | FGF22 binding-2 inactive | SYPRO no-protein inactive
O=C(COC(=O)CCCOc1ccc(Cl)cc1Cl)NCc1ccccc1	FGF22 binding-1 32 | FGF22 binding-2 inactive | SYPRO no-protein inactive
C[C@H]1CN([C@@H](C)CO)C(=O)c2cc(/C=C/c3ccccc3)cnc2O[C@H]1CN(C)C	none
Cc1noc(C)c1NC(=O)Nc1ccc2c(c1)C(=O)N([C@H](C)CO)C[C@@H](C)[C@H](CN(C)C(=O)Nc1ccc(F)cc1)O2	none
CCOC(=O)c1c(C)oc2cc(Br)c(O)c(Br)c12	FGF22 binding-1 1.4 (no result: ARNT-TACC3 inh, SIRT5 inh) | FGF22 binding-2 inactive | SYPRO no-protein inactive
Cc1ccc(S(=O)(=O)N[C@@H]2C=C[C@@H](CC(=O)N3CCc4ccccc4C3)O[C@@H]2CO)cc1	FGF22 binding-1 1.3, DENV2 CPE rescue 28 (no result: FN deposit inh) | FGF22 binding-2 inactive | SYPRO no-protein inactive
O=C(N/N=C/c1ccc(O)c(O)c1)N/N=C/c1ccc(O)c(O)c1	FGF22 binding-1 1.4, DENV2 CPE rescue inconclusive | FGF22 binding-2 inactive | SYPRO no-protein inactive
COc1ccccc1NC(=O)N[C@@H]1CC[C@H](CCn2cc(-c3ccccc3OC)nn2)O[C@@H]1CO	FGF22 binding-1 1.3 | FGF22 binding-2 inactive | SYPRO no-protein inactive
CN1C(=O)c2cc(NC(=O)c3ccccc3)ccc2OC[C@@H]2O[C@H](CC(=O)NCC3CC3)CC[C@H]21	none
CC(C)CC#Cc1ccc([C@H]2[C@H]3CN(C(=O)c4ccc5c(c4)OCO5)CC(=O)N3[C@H]2CO)cc1	none (no result: FN deposit inh, FGF22 binding-1, ARNT-TACC3 inh, SIRT5 inh, DENV2 CPE rescue)
C[C@H](CO)N1C[C@H](C)[C@H](CN(C)S(=O)(=O)c2ccc3ccccc3c2)OCc2cn(nn2)CCCC1=O	none (no result: FGF22 binding-1, ARNT-TACC3 inh, SIRT5 inh, DENV2 CPE rescue)
Cc1c(Cl)cnc(NC(=O)COC(=O)c2cccs2)c1Cl	none
CCc1ccc(C(=O)NNC(=O)c2cccc(N3C(=O)CCC3=O)c2)cc1	FGF22 binding-1 19, DENV2 CPE rescue inconclusive | FGF22 binding-2 inactive | SYPRO no-protein inactive
CO[C@H]1CN(C)C(=O)c2cc(NC(=O)Nc3c(C)noc3C)ccc2OC[C@@H](C)N(CC2CC2)C[C@H]1C	none

Screens: PubChem BioAssay, Broad Institute
